Assay results published in ChEMBL document CHEMBL1240521, “Design and synthesis of biphenyl derivatives as mushroom tyrosinase inhibitors” (Bioorg Med Chem, 2010).
pIC50, pKi: −log10 of the molar value.

molecular target: T1, Tyrosinase (Agaricus bisporus, UniProt O42713); assay: Inhibition of mushroom tyrosinase after 30 mins
T1 sequence (O42713 whole entry): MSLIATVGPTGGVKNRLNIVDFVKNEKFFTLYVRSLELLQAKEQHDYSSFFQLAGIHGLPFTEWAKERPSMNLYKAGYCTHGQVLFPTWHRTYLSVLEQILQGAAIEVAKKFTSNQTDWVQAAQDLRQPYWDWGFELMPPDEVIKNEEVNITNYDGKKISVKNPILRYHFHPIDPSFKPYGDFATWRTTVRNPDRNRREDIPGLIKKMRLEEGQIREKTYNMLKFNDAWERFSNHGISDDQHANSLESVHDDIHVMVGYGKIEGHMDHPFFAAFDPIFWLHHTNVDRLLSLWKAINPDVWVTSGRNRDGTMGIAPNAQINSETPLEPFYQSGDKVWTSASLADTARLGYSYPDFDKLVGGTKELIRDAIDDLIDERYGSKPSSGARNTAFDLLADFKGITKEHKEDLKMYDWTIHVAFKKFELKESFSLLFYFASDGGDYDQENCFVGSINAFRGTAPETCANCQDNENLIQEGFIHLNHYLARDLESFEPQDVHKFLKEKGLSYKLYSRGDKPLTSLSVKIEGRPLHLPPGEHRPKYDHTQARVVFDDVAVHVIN

Row | pIC50 | SMILES
1 | < 2.70 | COc1cc(-c2ccc(C)c(O)c2)cc(OC)c1OC
2 | < 2.70 | COc1cc(-c2cc(F)cc(F)c2)cc(OC)c1OC
3 | < 2.70 | COc1cc(-c2ccc(F)cc2F)cc(OC)c1OC
4 | < 2.70 | COc1cc(-c2ccc(F)c(F)c2)cc(OC)c1OC
5 | < 2.70 | COc1cc(-c2cccc(O)c2)cc(OC)c1OC
6 | < 2.70 | COc1cc(-c2ccccc2C)cc(OC)c1OC
7 | 4.22 | COc1cc(-c2ccc(C=O)c(O)c2)cc(OC)c1O
8 | 4.05 | COc1cc(-c2ccc(C)c(O)c2)cc(OC)c1O
9 | 4.10 | COc1cc(-c2cc(F)cc(F)c2)cc(OC)c1O
10 | 4.22 | COc1cc(-c2ccc(F)cc2F)cc(OC)c1O
11 | 4.15 | COc1cc(-c2ccc(F)c(F)c2)cc(OC)c1O
12 | 4.22 | COc1cc(-c2cccc(OC)c2F)cc(OC)c1O
13 | 4.10 | COc1cc(-c2cccc(O)c2F)cc(OC)c1O
14 | 4.05 | COc1cc(-c2cccc(O)c2)cc(OC)c1O
15 | 3.77 | COc1cc(-c2ccccc2C)cc(OC)c1O
16 | 4.30 | COc1cc(-c2ccc(C(=O)O)cc2)cc(OC)c1O
17 | < 2.70 | COc1cc(-c2ccc(C=O)c(OCc3ccccc3)c2)cc(OC)c1OC
18 | < 2.70 | COc1cc(-c2ccc(C=O)c(O)c2)cc(OC)c1OC
19 | < 2.70 | COc1cc(-c2ccc(C(=O)O)c(OCc3ccccc3)c2)cc(OC)c1OC

Row | pIC50 | SMILES
20 | < 2.70 | COc1cc(-c2ccc(C(=O)O)c(O)c2)cc(OC)c1OC
21 | < 2.70 | CCOC(=O)c1ccc(-c2cc(OC)c(OC)c(OC)c2)cc1O
22 | < 2.70 | COc1cc(-c2ccc(C(=O)NCc3ccccc3)c(OCc3ccccc3)c2)cc(OC)c1OC
23 | < 2.70 | COc1cccc(-c2cc(OC)c(OC)c(OC)c2)c1F
24 | < 2.70 | COc1ccc(C(C)=O)cc1-c1cc(OC)c(OC)c(OC)c1
25 | < 2.70 | COc1ccc(C(C)O)cc1-c1cc(OC)c(OC)c(OC)c1 (configuration not stated)
26 | 3.26 | COc1cc(-c2cccc(OCc3ccccc3)c2)cc(OC)c1OC
27 | < 2.70 | COc1cc(-c2ccc(C(=O)O)cc2)cc(OC)c1OC
28 | < 2.70 | CCCCNC(=O)c1ccc(-c2cc(OC)c(OC)c(OC)c2)cc1
29 | < 2.70 | COc1cc(-c2ccc(C(=O)NCc3ccccc3)cc2)cc(OC)c1OC
30 | 3.77 | COc1cc(-c2ccc(O)c(OCc3ccccc3)c2)cc(OC)c1OC
31 | 4.70 | COc1cc(-c2ccc(C(=O)O)c(O)c2)cc(OC)c1O
32 | 4.30 | CCOC(=O)c1ccc(-c2cc(OC)c(O)c(OC)c2)cc1O
33 | 4.52 | COc1cc(-c2ccc(C(=O)NCc3ccccc3)c(O)c2)cc(OC)c1O
34 | 3.85 | COc1ccc(C(C)=O)cc1-c1cc(OC)c(O)c(OC)c1
35 | 3.72 | COc1ccc(C(C)O)cc1-c1cc(OC)c(O)c(OC)c1 (configuration not stated)
36 | 4.15 | CCCCNC(=O)c1ccc(-c2cc(OC)c(O)c(OC)c2)cc1
37 | 3.92 | COc1cc(-c2ccc(C(=O)NCc3ccccc3)cc2)cc(OC)c1O
38 | 3.85 | COc1cc(-c2ccc(O[C@@H]3O[C@H](CO)[C@@H](O)[C@H](O)[C@H]3O)c(O)c2)cc(OC)c1O [FORTUNEANOSIDE E]

molecular target: T1, Tyrosinase; assay: Competitive inhibition of mushroom tyrosinase after 30 mins by Lineweaver-Burke double reciprocal plot analysis
How it was run: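 Inhibition type and Ki were determined with respect to L-tyrosine as substrate, using mushroom tyrosinase with dopachrome read-out at 492 nm. Incubation was 30 min at 37 °C in 25 mM PBS, pH 6.8.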

Row | pKi | SMILES
39 | 4.42 | COc1cc(-c2ccc(C(=O)O)cc2)cc(OC)c1O
40 | 4.82 | COc1cc(-c2ccc(C(=O)O)c(O)c2)cc(OC)c1O
41 | 4.22 | COc1cc(-c2ccc(C(=O)NCc3ccccc3)c(O)c2)cc(OC)c1O
42 | 4.51 | CCCCNC(=O)c1ccc(-c2cc(OC)c(O)c(OC)c2)cc1
